Laboratory results: ChEMBL document CHEMBL1153616, “Synthesis and antiviral activity of new pyrazole and thiazole derivatives” (Eur J Med Chem, 2009)
Values after ≈ are worked out from the molar mass of the structure shown. Active and inactive are the calls of the source. The calls are words filed in the database; no cut-off is given here.

How the values were obtained:
[1] = system: Mammalian orthoreovirus 1; assay: Antiviral activity against Reovirus 1 infected in african green monkey Vero cells assessed as inhibition of virus-induced cytopathicity after 3 days; assay type: functional, organism-based; conditions: Mammalian orthoreovirus 1, Vero, 72 h
Procedure, shortened: (§1)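 Confluent cell monolayers infected with 100 CCID50 virus; after 2 h adsorption at 37 °C, virus removed and serial compound dilutions added (DMSO stocks 10 mg/ml). Incubated 37 °C for 3 days until complete CPE in untreated virus control. EC50 = concentration protecting 50% of infected cells from viral cytopathogenicity; ">" marks highest concentration tested.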

[2] = Cytotoxicity against human HeLa cells assessed as minimum cytotoxic concentration required to cause microscopically detectable alteration in normal cell morphology; assay type: cell-based
Procedure, shortened: (§2)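 Run in parallel with antiviral assays on uninfected cell cultures; test compounds from 10 mg/ml DMSO stocks in serial dilution. Value is minimum cytotoxic concentration (MCC) producing microscopically detectable alteration of normal cell morphology.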

[3] = Selectivity index, ratio of MCC for african green monkey Vero cells to EC50 for Sindbis virus; assay type: toxicity, cell-based; conditions: read-out: Selectivity Index
Procedure, shortened: (§3)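 The ratio was MCC/EC50. MCC was the minimum concentration causing microscopically visible change in normal morphology of uninfected HEL, HeLa or Vero cells, scored in parallel with the antiviral test. EC50 came from the CPE assay: 100 CCID50 infection, 2 h adsorption at 37 °C, serial compound dilutions, and 3 days at 37 °C. It was the concentration protecting 50% of cells from virus-induced CPE.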

[4] = Cytotoxicity against HEL cells assessed as minimum cytotoxic concentration required to cause microscopically detectable alteration in normal cell morphology; assay type: cell-based; conditions: human; procedure, shortened: as §2
[5] = system: Sindbis virus; assay: Antiviral activity against Sindbis virus infected in african green monkey Vero cells assessed as inhibition of virus-induced cytopathicity after 3 days postinfection; assay type: functional, organism-based; conditions: 72 h; procedure, shortened: as §1
[6] = system: Vesicular stomatitis virus; assay: Antiviral activity against Vesicular stomatitis virus infected in human HeLa cells assessed as inhibition of virus-induced cytopathicity after 3 days; assay type: functional, organism-based; conditions: 72 h
[7] = system: Human alphaherpesvirus 1; assay: Antiviral activity against thymidine kinase-deficient ACV-resistant HSV1 KOS infected in human HEL cells assessed as inhibition of virus-induced cytopathicity after 3 days; assay type: functional, organism-based; conditions: Human alphaherpesvirus 1, KOS, 72 h
[8] = Selectivity index, ratio of MCC for african green monkey Vero cells to EC50 for Reovirus 1; assay type: toxicity, cell-based; conditions: read-out: Selectivity Index; procedure, shortened: as §3
[9] = Cytotoxicity against african green monkey Vero cells assessed as minimum cytotoxic concentration required to cause microscopically detectable alteration in normal cell morphology; assay type: cell-based; conditions: chlorocebus sabaeus; procedure, shortened: as §2
[10] = system: Human alphaherpesvirus 1; assay: Antiviral activity against HSV1 KOS infected in human HEL cells assessed as inhibition of virus-induced cytopathicity after 3 days; assay type: functional, organism-based; conditions: Human alphaherpesvirus 1, KOS, 72 h
[11] = system: Punta Toro virus; assay: Antiviral activity against Punta Toro virus infected in african green monkey Vero cells assessed as inhibition of virus-induced cytopathicity after 3 days; assay type: functional, organism-based; conditions: 72 h
Procedure, shortened: (§4)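 Confluent cell monolayers infected with 100 CCID50 virus; after 2 h adsorption at 37 °C, virus removed and serial compound dilutions added (DMSO stocks 10 mg/ml). Incubated 37 °C for 3 days until complete CPE in untreated virus control.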

[12] = system: Coxsackievirus B4; assay: Antiviral activity against Coxsackievirus B4 infected in human HeLa cells assessed as inhibition of virus-induced cytopathicity after 3 days; assay type: functional, organism-based; conditions: Enterovirus B, 72 h; procedure, shortened: as §4
[13] = system: Vesicular stomatitis virus; assay: Antiviral activity against Vesicular stomatitis virus infected in human HEL cells assessed as inhibition of virus-induced cytopathicity after 3 days; assay type: functional, organism-based; conditions: 72 h
[14] = Selectivity index, ratio of MCC for human HEL cells to EC50 for sVesicular stomatitis virus; assay type: toxicity, cell-based; conditions: read-out: Selectivity Index; procedure, shortened: as §3
[15] = system: Human respirovirus 3; assay: Antiviral activity against Parainfluenza virus type 3 infected in african green monkey Vero cells assessed as inhibition of virus-induced cytopathicity after 3 days; assay type: functional, organism-based; conditions: Human respirovirus 3, Vero, 72 h; procedure, shortened: as §1
[16] = system: Respiratory syncytial virus; assay: Antiviral activity against RSV infected in human HeLa cells assessed as inhibition of virus-induced cytopathicity after 3 days; assay type: functional, organism-based; conditions: 72 h; procedure, shortened: as §1
[17] = Selectivity index, ratio of MCC for african green monkey Vero cells to EC50 for Coxsackievirus B4; assay type: toxicity, cell-based; conditions: read-out: Selectivity Index; procedure, shortened: as §3
[18] = system: Vaccinia virus; assay: Antiviral activity against Vaccinia virus infected in human HEL cells assessed as inhibition of virus-induced cytopathicity after 3 days; assay type: functional, organism-based; conditions: Orthopoxvirus vaccinia, 72 h
[19] = system: Human alphaherpesvirus 2; assay: Antiviral activity against HSV2 G infected in human HEL cells assessed as inhibition of virus-induced cytopathicity after 3 days; assay type: functional, organism-based; conditions: Human alphaherpesvirus 2, strain G, 72 h; procedure, shortened: as §1
[20] = Selectivity index, ratio of MCC for human HeLa cells to EC50 for Coxsackievirus B4; assay type: toxicity, cell-based; conditions: read-out: Selectivity Index; procedure, shortened: as §3
[21] = system: Coxsackievirus B4; assay: Antiviral activity against Coxsackievirus B4 infected in african green monkey Vero cells assessed as inhibition of virus-induced cytopathicity after 3 days; assay type: functional, organism-based; conditions: Enterovirus B, 72 h; procedure, shortened: as §1
[22] = Selectivity index, ratio of MCC for african green monkey Vero cells to EC50 for Punta Toro virus; assay type: toxicity, cell-based; conditions: read-out: Selectivity Index; procedure, shortened: as §3
[23] = system: Cowpox virus; assay: Antiviral activity against Cowpox virus Brighton; assay type: functional, organism-based; conditions: Cowpox virus (Brighton Red)
[24] = system: Vaccinia virus; assay: Antiviral activity against Vaccinia virus Western Reserve; assay type: functional, organism-based; conditions: Orthopoxvirus vaccinia
[25] = Selectivity index, ratio of MCC for human HEL cells to EC50 for sVaccinia virus; assay type: toxicity, cell-based; procedure, shortened: as §3
[26] = system: Vaccinia virus; assay: Antiviral activity against Vaccinia virus Copenhagen; assay type: functional, organism-based; conditions: Orthopoxvirus vaccinia
[27] = system: Vaccinia virus; assay: Antiviral activity against Vaccinia virus Lister; assay type: functional, organism-based

Structure (SMILES) | EC50 [1] | MCC [2] | MCC [4] | EC50 [5] | EC50 [6] | EC50 [7] | MCC [9] | EC50 [10] | EC50 [11] | EC50 [12] | EC50 [13] | EC50 [15] | EC50 [16] | EC50 [18] | EC50 [19] | EC50 [21] | further results
CC(=O)N1N=C(c2ccc(C)cc2)CC1c1ccc(OCc2ccccc2)cc1 (stereo not given) | > 4 µg/mL | 20 µg/mL | 20 µg/mL | > 4 µg/mL | > 4 µg/mL | > 4 µg/mL | 20 µg/mL | > 4 µg/mL | > 4 µg/mL | > 4 µg/mL | > 4 µg/mL | > 4 µg/mL | > 4 µg/mL | > 4 µg/mL | > 4 µg/mL | > 4 µg/mL | selectivity ratio [3]: 5; selectivity ratio [8]: 5; selectivity ratio [14]: 5; selectivity ratio [17]: 5; selectivity ratio [20]: 5; selectivity ratio [22]: 5
Cc1ccc(C2=NN(C3=NC(=O)CS3)C(c3ccc(OCc4ccccc4)cc3)C2)cc1 (stereo not given) | > 20 µg/mL | 100 µg/mL | 20 µg/mL | > 20 µg/mL | > 20 µg/mL | > 4 µg/mL | 100 µg/mL | > 4 µg/mL | > 20 µg/mL | > 20 µg/mL | > 4 µg/mL | > 20 µg/mL | > 20 µg/mL | > 4 µg/mL | > 4 µg/mL | > 20 µg/mL | selectivity ratio [14]: 5
NC(=S)N1N=C(c2ccccc2)CC1c1ccc(OCc2ccccc2)cc1 (stereo not given) | > 20 µg/mL | ≥ 20 µg/mL | 100 µg/mL | > 20 µg/mL | > 20 µg/mL | > 20 µg/mL | 100 µg/mL | > 20 µg/mL | > 20 µg/mL | > 20 µg/mL | > 20 µg/mL | > 20 µg/mL | > 20 µg/mL | > 20 µg/mL | > 20 µg/mL | > 20 µg/mL | 
Cc1ccc(C2=NN(C(N)=S)C(c3ccc(OCc4ccccc4)cc3)C2)cc1 (stereo not given) | > 20 µg/mL | 4 µg/mL | 100 µg/mL | > 20 µg/mL | > 0.8 µg/mL | > 20 µg/mL | 100 µg/mL | > 20 µg/mL | > 20 µg/mL | > 0.8 µg/mL | > 20 µg/mL | > 20 µg/mL | > 0.8 µg/mL | > 20 µg/mL | > 20 µg/mL | > 20 µg/mL | selectivity ratio [20]: 5
CC(=O)N1N=C(c2ccc(Cl)cc2)CC1c1ccc(OCc2ccccc2)cc1 (stereo not given) | > 4 µg/mL | ≥ 20 µg/mL | 100 µg/mL | > 4 µg/mL | > 20 µg/mL | > 20 µg/mL | 20 µg/mL | > 20 µg/mL | > 4 µg/mL | > 20 µg/mL | > 20 µg/mL | > 4 µg/mL | > 20 µg/mL | 7 µg/mL (≈ 17.3 µM) | > 20 µg/mL | > 4 µg/mL | Activity [23]: inactive; selectivity ratio [3]: 5; Activity [24]: inactive; selectivity ratio [25]: 3.6; selectivity ratio [8]: 5; Activity [26]: inactive; Activity [27]: inactive; selectivity ratio [17]: 5; selectivity ratio [22]: 5
NC(=S)N1N=C(c2ccc(Cl)cc2)CC1c1ccc(OCc2ccccc2)cc1 (stereo not given) | > 100 µg/mL | > 100 µg/mL | > 100 µg/mL | > 100 µg/mL | > 100 µg/mL | > 100 µg/mL | > 100 µg/mL | > 100 µg/mL | > 100 µg/mL | > 100 µg/mL | > 100 µg/mL | > 100 µg/mL | > 100 µg/mL | > 100 µg/mL | > 100 µg/mL | > 100 µg/mL | 
Clc1ccc(C2=NN(c3nc(-c4ccc(Cl)cc4)cs3)C(c3ccc(OCc4ccccc4)cc3)C2)cc1 (stereo not given) | > 20 µg/mL | > 100 µg/mL | > 100 µg/mL | > 20 µg/mL | > 100 µg/mL | > 100 µg/mL | 100 µg/mL | > 100 µg/mL | > 20 µg/mL | > 100 µg/mL | > 100 µg/mL | > 20 µg/mL | > 100 µg/mL | > 100 µg/mL | > 100 µg/mL | > 20 µg/mL | 
Cc1ccc(C2=NN(c3nc(-c4ccc(Cl)cc4)cs3)C(c3ccc(OCc4ccccc4)cc3)C2)cc1 (stereo not given) | > 20 µg/mL | 100 µg/mL | 100 µg/mL | > 20 µg/mL | > 20 µg/mL | > 20 µg/mL | 100 µg/mL | > 20 µg/mL | > 20 µg/mL | > 20 µg/mL | > 20 µg/mL | > 20 µg/mL | > 20 µg/mL | > 20 µg/mL | > 20 µg/mL | > 20 µg/mL | 
